Conditions in all cases: 0.5 h
The target of experiment [1] is T1, Aromatase (Homo sapiens, UniProt P11511).
T1 sequence (P11511 whole entry): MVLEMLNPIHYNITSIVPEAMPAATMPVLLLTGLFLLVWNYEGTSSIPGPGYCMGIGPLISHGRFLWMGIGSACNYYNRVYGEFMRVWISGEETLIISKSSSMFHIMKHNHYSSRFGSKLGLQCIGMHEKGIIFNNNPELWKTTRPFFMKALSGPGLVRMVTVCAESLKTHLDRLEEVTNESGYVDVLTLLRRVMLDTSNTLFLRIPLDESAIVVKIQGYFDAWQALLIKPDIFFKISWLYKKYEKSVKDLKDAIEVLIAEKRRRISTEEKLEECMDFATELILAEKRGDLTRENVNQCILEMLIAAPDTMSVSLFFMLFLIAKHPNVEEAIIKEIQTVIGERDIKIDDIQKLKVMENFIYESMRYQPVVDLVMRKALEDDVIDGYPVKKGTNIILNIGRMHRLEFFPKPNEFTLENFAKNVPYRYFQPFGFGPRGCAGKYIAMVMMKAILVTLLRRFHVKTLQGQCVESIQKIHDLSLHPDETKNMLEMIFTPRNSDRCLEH
The experiment can be described thus: Inhibition of human recombinant aromatase at 10 uM after 30 mins relative to control. A digest of the protocol: (§1)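 Human recombinant aromatase (CYP19) expressed in insect cells via baculovirus; fluorogenic substrate methoxy-4-trifluoromethylcoumarin, 3 µM in the reaction. Compounds in acetone, serially diluted 1:3 in NADPH-cofactor buffer. Reaction started with prewarmed enzyme–substrate mix, 30 min at 37 °C. Fluorescence read at 409 nm excitation / 530 nm emission. Blank lacks enzyme. Inhibition as % of no-inhibitor control; mean ± SD, n = 4; Student t test.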

Experiment [2] has as its target T1, Aromatase. The experiment can be described thus: Inhibition of human recombinant aromatase at 1 uM after 30 mins relative to control. In outline:
as §1

For experiment [3], the target named is T1, Aromatase. Put plainly: Inhibition of human recombinant aromatase at 3 uM after 30 mins relative to control. In outline:
as §1

Experiment [4] addresses T1, Aromatase. Put plainly: Inhibition of human recombinant aromatase at 300 nM after 30 mins relative to control. In outline:
as §1

A value given as a limit tells only on which side of the number the result lay.

The inhibition is the change of the read-out against control, counted positive when it falls.

`CC(C)c1cc(C=O)c([C@@]2(C)CCCC(C)(C)[C@@H]2C=O)cc1O`: the inhibition at 10 µM on Aromatase [1] turned out to be 9.2%. Besides, the inhibition at 1 µM at Aromatase [2] is less than 0%. In addition, the inhibition at 3 µM on Aromatase [3] was determined as 3.3%. Moreover, at Aromatase [4], the inhibition at 0.3 µM amounted to 5.9%.
Regarding `COc1cc2c(cc1C(C)C)CC[C@H]1C(C)(C)CCC[C@]21C`, at Aromatase [1], the inhibition at 10 µM was 4.8%. For the same compound, the inhibition at 1 µM at Aromatase [2] is 2.2%. For the same compound, on Aromatase [3], the inhibition at 3 µM came out at 4.1%. Besides, the inhibition at 0.3 µM at Aromatase [4] was 9%.
Turning to `COc1cc2c(cc1C(C)C)C=C[C@@H]1C(C)(C)CCC[C@]21C`, the inhibition at 10 µM on Aromatase [1] was 19.8%. The inhibition at 1 µM on Aromatase [2] turned out to be 19.7%. Besides, the inhibition at 3 µM on Aromatase [3] turned out to be 18.6%. Further, the inhibition at 0.3 µM on Aromatase [4] turned out to be 16.2%.
With `COc1cc2c(cc1C(C)C)CC[C@@H]1C(C)(C)CCC[C@]21C`, the inhibition at 10 µM on Aromatase [1] stood at 19.7%. Moreover, the inhibition at 1 µM at Aromatase [2] was 15.9%. In addition, the inhibition at 3 µM at Aromatase [3] turned out to be 18.4%. The inhibition at 0.3 µM on Aromatase [4] was 15.2%.
On to `COc1cc2c(cc1C(C)C)C(=O)C[C@H]1C(C)(C)CCC[C@]21C`, for which the inhibition at 10 µM on Aromatase [1] was found to be 19.8%. On Aromatase [2], the inhibition at 1 µM is 18.1%. In addition, the inhibition at 3 µM on Aromatase [3] was 6.7%. Besides, on Aromatase [4], the inhibition at 0.3 µM was less than 0%.
In the same order, the values of `COc1cc2c(cc1C(C)C)C(=O)C[C@@H]1C(C)(C)CCC[C@]21C` are 19.5%, 28.7%, 23.9% and 20.7%.
As to `CC(C)c1cc(C=O)c([C@@]2(C)CCCC(C)(C)[C@H]2C=O)cc1O`, the inhibition at 10 µM on Aromatase [1] came out at 25.1%. Also, the inhibition at 1 µM at Aromatase [2] was found to be 24.5%. Besides, the inhibition at 3 µM at Aromatase [3] worked out at 24.9%. Moreover, at Aromatase [4], the inhibition at 0.3 µM came to 22.2%.
In the case of `CC(=O)N1CCN(c2ccc(OC[C@H]3CO[C@](Cn4ccnc4)(c4ccc(Cl)cc4Cl)O3)cc2)CC1` [KETOCONAZOLE], at Aromatase [1], the inhibition at 10 µM came to 87.9%. The inhibition at 1 µM at Aromatase [2] was found to be 84.2%. For the same compound, the inhibition at 3 µM at Aromatase [3] came out at 87.5%. The inhibition at 0.3 µM on Aromatase [4] was 81.7%.
In the same order, the values of `N#Cc1ccc(C(c2ccc(C#N)cc2)n2cncn2)cc1` [LETROZOLE] are 92.5%, 91.1%, 83.8% and 89.3%.
Turning to `CC(C)c1cc(C=O)c2c(c1O)[C@H](O)[C@H]1C(C)(C)CCC[C@]21C` [STANDISHINAL], the inhibition at 10 µM at Aromatase [1] was 23.7%. In addition, the inhibition at 1 µM on Aromatase [2] is 10.3%. In addition, the inhibition at 3 µM at Aromatase [3] is 6.7%. In addition, at Aromatase [4], the inhibition at 0.3 µM was 1.1%.

The values above are taken from ChEMBL document CHEMBL1142921, “Synthesis of DL-standishinal and its related compounds for the studies on structure-activity relationship of inhibitory activity against aromatase” (Bioorg Med Chem, 2007).
